DAGLB inh: diacylglycerol lipase beta (human) inhibition. Q8NCG7. HEK293T DAGLB membrane lysate, EnzChek fluorogenic substrate. inhibition, % at 5.17 µM. 0.059% of 340,000 active; in the data active means inhibition above about 34%
MPTP block: inhibitors of mitochondrial permeability transition pore; inhibition, % at 10 µM; isolated mouse mitochondria, Ca2+ swelling absorbance, 30 min; 1.4% of 360,000 active;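 active means inhibition of 50% or more, scaled per plate between neutral and stimulator controls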
TAAR1 agonist: agonists of human TAAR1 | Q96RJ0 | CHO RD-HGA16 TAAR1, Fluo-8 calcium fluorescence; vehicle wells 0%, saturating PEA agonist 100% | activation, % at 3 µM | 0.99% of 360,000 active | AID 624467;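 active means activation above the mean activation of all test compounds in the run plus 3 SD, cut at about 38% in these data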
Target sequence (Q96RJ0 whole entry, looked up): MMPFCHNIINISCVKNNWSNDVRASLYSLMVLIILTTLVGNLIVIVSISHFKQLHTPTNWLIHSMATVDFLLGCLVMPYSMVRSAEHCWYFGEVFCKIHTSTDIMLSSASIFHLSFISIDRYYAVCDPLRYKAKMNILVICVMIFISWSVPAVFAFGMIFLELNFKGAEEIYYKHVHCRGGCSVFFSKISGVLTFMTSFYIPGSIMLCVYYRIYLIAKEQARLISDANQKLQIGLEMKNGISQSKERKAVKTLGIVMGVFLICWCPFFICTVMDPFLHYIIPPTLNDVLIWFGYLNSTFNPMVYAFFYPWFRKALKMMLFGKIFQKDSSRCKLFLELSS
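Signal – calcium-sensitive Fluo-8 signal, excitation 470-495, emission 515-575 nm · System – RD-HGA16 (CHO) cells co-expressing Gα16 and hTAAR1 · Incubation – 17-24 h seeding, 75 min 37 °C dye, 30 min RT · Compound dosing – 3 µM single concentration · Repeats – no replicates (n 1)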
GPR7 antag: antagonists of human GPR7 (neuropeptides B/W receptor 1); 1.1% of 290,000 active; P48145; inhibition, % at 4.4 µM; GPR7-expressing cells, fluorescence antagonist assay; in the data active means inhibition above about 16%, passing the limit was not always enough;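 further: cells stimulated with the agonist NPW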
Target sequence (P48145 whole entry, looked up): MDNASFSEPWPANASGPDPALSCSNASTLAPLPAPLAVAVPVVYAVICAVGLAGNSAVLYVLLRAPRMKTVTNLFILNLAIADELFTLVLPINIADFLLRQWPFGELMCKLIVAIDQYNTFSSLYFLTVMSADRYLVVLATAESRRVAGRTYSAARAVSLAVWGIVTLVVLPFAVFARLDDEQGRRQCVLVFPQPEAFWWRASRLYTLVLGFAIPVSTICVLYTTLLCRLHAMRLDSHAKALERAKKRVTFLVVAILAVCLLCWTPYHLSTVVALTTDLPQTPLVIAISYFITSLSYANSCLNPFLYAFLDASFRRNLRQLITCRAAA
TAAR1 antag: antagonists of human TAAR1 | inhibition, % at 3 µM | Q96RJ0 | AID 624466 | 1.5% of 360,000 active | CHO RD-HGA16 TAAR1, Fluo-8 calcium fluorescence, antagonist;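 active means inhibition above a per-plate cutoff, the mean inhibition of test compounds on that plate plus 3 SD, cut at about 49% in these data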
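Test system – hTAAR1-expressing CHO RD-HGA16 cells, Gα16-coupled · Also added – β-PEA at EC80 concentration, post-compound challenge · Compound – 3 µM, single point · Incubation – dye loading 75 min at 37 °C, then 30 min room temperature · Measured by – Fluo-8 intracellular calcium dye fluorescence, real-time kinetic reads · Benchmarks – vehicle and agonist controls · Replicates – singlicate, one well per test compound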
GPR7 antag conf: human GPR7 antagonism, confirmation assay; shares compounds with GPR7 antag; GPR7-expressing cells, calcium fluorescence antagonist mode; inhibition, % at 4.4 µM; 52% of 2,400 active; in the data active means inhibition above about 24%;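 further: stimulated with the GPR7 agonist NPW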
MCHR1 antagonist: MCHR1 (human) antagonism in GPR7 counter-screen | AID 2148 | inhibition, % at 4.4 µM | 62% of 2,400 active | MCHR1-expressing cells, fluorescence antagonist assay | shares compounds with GPR7 antag
Rh123 counter: mitochondrial membrane potential, counter-screen. shares compounds with MPTP block. isolated mitochondria, Rhodamine 123 fluorescence. inhibition, % at 10 µM. 78% of 5,000 active. AID 624504
TAAR1 ag confirm: confirmation of human TAAR1 agonists; shares compounds with TAAR1 agonist; CHO RD-HGA16 TAAR1, Fluo-8 calcium fluorescence; scaled: DMSO 0%, maximal phenethylamine 100%; activation, % at 3 µM; 82% of 2,400 active; AID 651783;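 active means activation above a cutoff set at the run's mean compound activation plus 3 SD, cut at about 39% in these data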
Ga16 nonsel ag: nonselective agonism, TAAR1 counter-screen; shares compounds with TAAR1 agonist; CHO-Ga16 parental, Fluo-8 calcium fluorescence; normalized to maximal ATP response, DMSO zero; activation, % at 3 µM; 50% of 2,400 active; AID 651787;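 active means activation above the run cutoff, the mean activation over all tested wells plus 3 SD, cut at about 12% in these data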
TAAR1 desensitize: counter-screen for human TAAR1 agonists: agonists that desensitize TAAR1; inhibition, % at 3 µM; 46% of 2,400 active; shares compounds with TAAR1 agonist; CHO RD-HGA16 hTAAR1, Fluo-8 calcium, beta-PEA response inhibition; AID 651951;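 active means inhibition above the run cutoff, the mean inhibition of all test compounds plus 3 SD, cut at about 49% in these data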;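 further: beta-PEA stimulus applied at its EC80; loss of beta-PEA calcium signal after compound pretreatment read as receptor desensitization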
Ga16 antag count: nonselective Ga16 antagonist in TAAR1 agonist counter-screen; shares compounds with TAAR1 agonist; inhibition, % at 3 µM; 39% of 2,400 active; CHO-Ga16 ATP-induced calcium, Fluo-8 fluorescence; AID 651952;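 active means inhibition above the plate's mean compound inhibition plus 3 SD, computed per plate, cut at about 22% in these data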
Of the large screens only hits and unclear results are named; the others gave an inactive call (follow-up assays come after a bar, where shown). Shown are actives, neighbours in structure and some others; about 4% of the full set was active somewhere. Unless noted, no stated cut-off is given here; in the data, active means inhibition above about 22%; inactive means the rest.

CCCCc1cc(O)c(CCCC)c(O)c1	TAAR1 agonist 113, GPR7 antag 93, TAAR1 antag 102 | GPR7 antag conf 93 | MCHR1 antagonist 96 | TAAR1 ag confirm 130 | Ga16 nonsel ag 95 | TAAR1 desensitize 106 | Ga16 antag count 92
C[C@@H](C(=O)NCCc1ccccc1F)N1C(=O)N2CCc3c([nH]c4ccccc34)[C@@]2(C)C1=O	TAAR1 agonist 59, GPR7 antag 25 | GPR7 antag conf inactive | MCHR1 antagonist 34 | TAAR1 ag confirm 73 | Ga16 nonsel ag inactive | TAAR1 desensitize inactive | Ga16 antag count inactive
Cn1c(=O)c(NCCO)c2c3c(cccc31)C(=O)c1ccccc1-2	TAAR1 agonist 285, GPR7 antag 61, TAAR1 antag 58 | GPR7 antag conf 60 | MCHR1 antagonist 82 | TAAR1 ag confirm 52 | Ga16 nonsel ag 158 | TAAR1 desensitize inactive | Ga16 antag count 48
COc1ccc(NC(=O)C2(C)CCN2Cc2ccc(C(C)C)cc2)cc1OC (stereo unspecified)	none (no result: DAGLB inh, GPR7 antag)
O=C(CN1CCN(Cc2ccc(Cl)cc2)C1=O)NCCCN1CCOCC1	none
CCCOc1ccc(C(=O)NNC(=S)NC(=O)c2ccccc2)cc1	TAAR1 agonist 161, GPR7 antag 42, TAAR1 antag 106 | GPR7 antag conf 60 | MCHR1 antagonist 62 | TAAR1 ag confirm 147 | Ga16 nonsel ag 117 | TAAR1 desensitize 106 | Ga16 antag count 95
CCC(=O)N(CC)c1nc(-c2ccc(OC)cc2)cs1	TAAR1 agonist 70, GPR7 antag 27, TAAR1 antag 70 | GPR7 antag conf inactive | MCHR1 antagonist inactive | TAAR1 ag confirm 44 | Ga16 nonsel ag 44 | TAAR1 desensitize 58 | Ga16 antag count 46
CCN1CCc2c(sc(NC(=O)Nc3ccc(Cl)c(Cl)c3)c2C(N)=O)C1	MPTP block 55, TAAR1 agonist 178, GPR7 antag 58, TAAR1 antag 102 | GPR7 antag conf 60 | MCHR1 antagonist 81 | Rh123 counter 51 | TAAR1 ag confirm 164 | Ga16 nonsel ag 177 | TAAR1 desensitize 90 | Ga16 antag count 88
Cc1cccc(C(=O)NC(=S)NNC(=O)c2ccc(Cl)cc2)c1	MPTP block 95, TAAR1 agonist 171, GPR7 antag 32, TAAR1 antag 104 | GPR7 antag conf 58 | MCHR1 antagonist 50 | Rh123 counter inactive | TAAR1 ag confirm 159 | Ga16 nonsel ag 121 | TAAR1 desensitize 107 | Ga16 antag count 93
C[C@@H](C(=O)NCCc1ccccc1)N1C(=O)N2CCc3c([nH]c4ccccc34)[C@@]2(C)C1=O	TAAR1 agonist 71, GPR7 antag 24, TAAR1 antag 68 | GPR7 antag conf inactive | MCHR1 antagonist 27 | TAAR1 ag confirm 68 | Ga16 nonsel ag inactive | TAAR1 desensitize inactive | Ga16 antag count inactive
Cc1cc(C)nc(/N=C(\N)Nc2ccc(SC(F)F)cc2)n1	TAAR1 agonist 102, GPR7 antag 64, TAAR1 antag 95 | GPR7 antag conf 68 | MCHR1 antagonist 78 | TAAR1 ag confirm 99 | Ga16 nonsel ag 63 | TAAR1 desensitize 98 | Ga16 antag count 69
NCCSc1c(-c2ccc(Cl)cc2)[nH]c2ccccc12	none
Cc1ccc(C)c(N/C(N)=N/c2nc(C)cc(C)n2)c1	TAAR1 agonist 116, GPR7 antag 61, TAAR1 antag 98 | GPR7 antag conf 66 | MCHR1 antagonist 71 | TAAR1 ag confirm 105 | Ga16 nonsel ag 67 | TAAR1 desensitize 99 | Ga16 antag count 76
COc1cc(C=NO)nc(-c2ccccn2)c1	none (no result: GPR7 antag)
Cc1cc(NCCc2c[nH]c3ccccc23)ccc1Nc1cccnc1	none (no result: DAGLB inh, MPTP block, GPR7 antag)
CC(=O)Oc1ccc(C(=O)Cc2ccc3ccccc3n2)c(O)c1C	none
COc1ccc(/C=N/NC(=O)CSc2ccccc2)cc1OC	none
COc1ccc(C(OCC(O)CNCCc2ccccc2)c2ccc(OC)cc2)cc1 (stereo unspecified)	TAAR1 agonist 104, GPR7 antag 61, TAAR1 antag 97 | GPR7 antag conf 35 | MCHR1 antagonist 53 | TAAR1 ag confirm 104 | Ga16 nonsel ag 18 | TAAR1 desensitize 101 | Ga16 antag count 27
CC(C)N(C)c1ncnc2c1ncn2[C@H]1CN(CCN2CCOCC2)C[C@@H](CO)O1	none (no result: DAGLB inh, GPR7 antag)
CCN1CCN(CCNC(=O)c2ccc(/C=C3/Sc4ccccc4N(Cc4ccccc4C)C3=O)cc2)CC1	TAAR1 agonist 60, GPR7 antag 26 | GPR7 antag conf 83 | MCHR1 antagonist 91 | TAAR1 ag confirm 72 | Ga16 nonsel ag 46 | TAAR1 desensitize 65 | Ga16 antag count 56
O=[N+]([O-])c1ccc(/C=N/N/C(=N/c2ccccn2)c2ccccn2)cc1	none
CC1CN(C(=O)CCC(=O)NCc2ccc(Cl)cc2)c2ccccc2S1 (stereo unspecified)	none
COc1ccc(OCCNC(=O)c2ccc3nc(C)c(N(C)C(=O)CCc4ccccc4)n3c2)cc1	none (no result: DAGLB inh, GPR7 antag)
CCOc1ccc(N/C(N)=N/c2nc(C)cc(C)n2)cc1	TAAR1 agonist 70, GPR7 antag 99, TAAR1 antag 97 | GPR7 antag conf 94 | MCHR1 antagonist 97 | TAAR1 ag confirm 51 | Ga16 nonsel ag 39 | TAAR1 desensitize 93 | Ga16 antag count 81
CC(C)CNc1cccc2c1S(=O)(=O)N[C@@H](Cc1ccccc1)CO2	none (no result: DAGLB inh, MPTP block, GPR7 antag)
CCN(c1ccccc1)S(=O)(=O)c1ccc(C(=O)N(CCCN(C)C)c2nc3c(C)cccc3s2)cc1	TAAR1 agonist 43, GPR7 antag 29 | GPR7 antag conf 53 | MCHR1 antagonist 52 | TAAR1 ag confirm inactive | Ga16 nonsel ag 16 | TAAR1 desensitize inactive | Ga16 antag count 32
CCc1nnc(NC(=O)Nc2ccc(OC)cc2)s1	none
